Reference: ChEMBL document CHEMBL5252540, “3-Aroyl-1,4-diarylpyrroles Inhibit Chronic Myeloid Leukemia Cell Growth through an Interaction with Tubulin” (ACS Med Chem Lett, 2017)
The source made the active and inactive calls. No cut-off for these calls is given here.

Legend:
MCF7 = assay: Cytotoxicity against human MCF7 cells assessed as cell growth inhibition incubated for 3 days by trypan blue exclusion assay; assay type: functional, cell-based; settings: MCF7, 72 h
Outline: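 MCF-7 human breast carcinoma cells; growth inhibition; triplicate experiments.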

Tubulin = assay: Inhibition of tubulin (unknown origin) polymerization preincubated for 15 mins followed by GTP addition by turbidity based spectrophotometer analysis; assay type: protein-complex assay, Homo sapiens
Tubulin (Homo sapiens) = Tubulin (Homo sapiens) (UniProt P68371+Q9H4B7+P0DPH7+P68366+Q13509+Q71U36+P04350+Q3ZCM7+P07437+P68363+Q9BQE3+Q6PEY2+Q13885+Q9BVA1+Q9BUF5); assay: Inhibition of [3H]colchicine binding to tubulin (unknown origin) at 5 uM incubated for 10 mins relative to control; assay type: protein-complex assay
LAMA-84 [1] = assay: Effect on total cofilin protein level in human LAMA-84 cells at 100 nM incubated for 24 hrs by Western blot analysis; assay type: functional, cell-based
LAMA-84 [2] = assay: Effect on total beta-catenin protein level in human LAMA-84 cells at 100 nM incubated for 24 hrs by Western blot analysis; assay type: functional, cell-based
[3] = biological target: Bcr/Abl fusion protein (Homo sapiens) (UniProt P00519+P11274); assay: Inhibition of BCR-ABL phospho-activation in human LAMA-84 cells at 100 nM incubated for 24 hrs by Western blot analysis; assay type: cell-based
Outline: (§1)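 LAMA84 cells cultured 24 h at 100 nM, alongside IM 100 nM and DMSO controls; lysates analysed by Western immunoblotting for BCR/ABL auto-activation and total E-cadherin.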

KU812 cell line [4] = assay: Induction of apoptosis in human KU812 cells assessed as increase in PARP cleavage measured after 24 hrs by Western blot analysis; assay type: functional, cell-based
Outline: (§2)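 KU812 cells treated for 6 h and 24 h; immunoblotting for p21Cip/WAF1 and PARP cleavage.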

KU812 cell line [5] = assay: Induction of cell cycle arrest in human KU812 cells assessed as accumulation of cells at sub-G1 phase incubated for 2 to 8 hrs by RNase/PI staining based flow cytometry analysis relative to control; assay type: functional; settings: time 2-8 hrs
Outline: (§3)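 KU812 cells treated with 100 nM versus DMSO vehicle for 2-8 h or 24 h; cell cycle distribution (G2/M, sub-G1) by flow cytometry.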

LAMA-84 [6] = assay: Antiproliferative activity against human LAMA-84 cells expressing BCR/ABL assessed as cell growth inhibition at 12 nM incubated for 48 hrs by MTT assay relative to control; assay type: functional
Outline: (§4)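 KU812 or LAMA84 CML blast-crisis cells (BCR/ABL-expressing) exposed to increasing doses for 48 h; proliferation read by MTT assay; triplicate experiments.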

KYSE-150 cell line = assay: Cytotoxicity against human KYSE-150 cells assessed as cell growth inhibition incubated for 48 to 96 hrs by celltiter-flor reagent based fluorescence assay; assay type: functional
HCT-116 = assay: Cytotoxicity against human HCT-116 cells assessed as cell growth inhibition incubated for 48 hrs by MTT assay; assay type: functional, cell-based; settings: HCT-116, 48 h
HepG2 = assay: Cytotoxicity against human HepG2 cells assessed as cell growth inhibition incubated for 48 hrs by MTT assay; assay type: functional, cell-based; settings: HepG2, 48 h
KU812 cell line [7] = assay: Antiproliferative activity against human KU812 cells expressing BCR/ABL assessed as cell growth inhibition at 12 nM incubated for 48 hrs by MTT assay relative to control; assay type: functional; outline: as §4
[8] = Cytotoxicity against human PBMC cells assessed as reduction in cell viability up to 1 uM incubated for 48 hrs by MTT assay; assay type: toxicity, cell-based
Outline: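 Peripheral blood mononuclear cells isolated from healthy donors, exposed to compound up to 1 μM for 48 h; viability read by MTT assay; triplicate experiments.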

KBM5 [9] = assay: Cytotoxicity against imatinib mesylate sensitive human KBM5 cells expressing wild type BCR/ABL assessed as cell growth inhibition; assay type: functional, cell-based
Outline: (§5)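 Hematopoietic KBM5 cells ectopically expressing IM-sensitive wild-type or IM-resistant T315I BCR/ABL, dosed over a concentration range; growth measured by MTT assay; average IC50 from triplicate experiments.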

KBM5 [10] = assay: Cytotoxicity against imatinib mesylate resistant human KBM5 cells expressing BCR/ABL T315I mutant assessed as cell growth inhibition; assay type: functional, cell-based; outline: as §5
KBM5 [11] = assay: Induction of apoptosis in imatinib mesylate resistant human KBM5 cells expressing BCR/ABL-T315I mutant assessed as annexin V positive cells incubated for 48 hrs by annexin V-FITC/propidium iodide staining based flow cytometry analysis (reference value: 2.2+/-1.8%); assay type: functional
KBM5 [12] = assay: Induction of apoptosis in imatinib mesylate sensitive human KBM5 cells expressing wild type BCR/ABL assessed as annexin V positive cells incubated for 48 hrs by annexin V-FITC/propidium iodide staining based flow cytometry analysis (reference value: 2.2+/-1.8%); assay type: functional
KU812 cell line [13] = assay: Induction of cell cycle arrest in human KU812 cells assessed as accumulation of cells at G2/M phase incubated for 2 to 8 hrs by RNase/PI staining based flow cytometry analysis (reference value: 35.7+/-[…]); assay type: functional; settings: time 2-8 hrs
KU812 cell line [14] = assay: Induction of cell cycle arrest in human KU812 cells assessed as accumulation of cells at G2/M phase incubated for 24 hrs by RNase/PI staining based flow cytometry analysis relative to control; assay type: functional; outline: as §3
KU812 cell line [15] = assay: Induction of apoptosis in human KU812 cells assessed as accumulation of cells at sub-G1 phase incubated for 24 hrs by RNase/PI staining based flow cytometry analysis (reference value: 0.4+/-0.8%); assay type: functional
KU812 cell line [16] = assay: Induction of apoptosis in human KU812 cells assessed as upregulation of p21 Cip/WAF1 protein expression incubated for 6 hrs by Western blot analysis; assay type: functional, cell-based; outline: as §2
KU812 cell line [17] = assay: Induction of apoptosis in human KU812 cells assessed as upregulation of p21 Cip/WAF1 protein expression measured after 24 hrs by Western blot analysis; assay type: functional, cell-based; outline: as §2
LAMA-84 [18] = assay: Downregulation of E-cadherin protein level in human LAMA-84 cells at 100 nM incubated for 24 hrs by Western blot analysis; assay type: functional, cell-based; outline: as §1
KU812 cell line [19] = assay: Antiproliferative activity against human KU812 cells expressing BCR/ABL assessed as cell growth inhibition; assay type: functional, cell-based; outline: as §4
LAMA-84 [20] = assay: Antiproliferative activity against human LAMA-84 cells expressing BCR/ABL assessed as cell growth inhibition; assay type: functional, cell-based; outline: as §4
KU812 cell line [21] = assay: Induction of morphological changes in human KU812 cells assessed as elongated shape at 100 nM incubated for 16 hrs by immunostaining based phase contrast microscopic analysis; assay type: functional, cell-based
Outline: (§6)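 KU812 cells treated with 100 nM versus DMSO vehicle; shape examined by phase contrast microscopy with tubulin immunostaining, scoring elongation, multiple centrosomes and failed cytokinesis.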

KU812 cell line [22] = assay: Induction of morphological changes in human KU812 cells expressing BCR/ABL assessed as multiple centrosome cells with failed cytokinesis at 100 nM incubated for 16 hrs by immunostaining based phase contrast microscopic analysis; assay type: functional, cell-based; outline: as §6
LAMA-84 [23] = assay: Downregulation of unphosphorylated beta-catenin protein expression in human LAMA-84 cells at 100 nM incubated for 24 hrs by Western blot analysis; assay type: functional, cell-based
LAMA-84 [24] = assay: Downregulation of phospho cofilin protein expression in human LAMA-84 cells at 100 nM incubated for 24 hrs by Western blot analysis; assay type: functional, cell-based
KU812 cell line [25] = assay: Induction of apoptosis in human KU812 cells assessed as appearance of blue-to-cyan fluorescence in nucleus by Hoechst-3258 staining based analysis; assay type: functional, cell-based
Outline: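 KU812 cells treated with compound versus DMSO control; nuclear morphology by Hoechst-3258 staining, blue-to-cyan fluorescence scored as apoptotic.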

LAMA-84 [26] = assay: Potentiation of imatinib mesylate induced antiproliferative activity against human LAMA-84 cells assessed as imatinib mesylate IC50 incubated for 48 hrs by MTT assay; assay type: functional, cell-based; settings: LAMA-84, 48 h
KBM5 [27] = assay: Potentiation of imatinib mesylate induced apoptosis in human KBM5 cells expressing wild type BCR/ABL assessed as increase in pro-apoptogenic effect at 100 nM incubated for 24 hrs by annexin V-FITC/propidium iodide staining based flow cytometry analysis; assay type: functional, cell-based
Outline: (§7)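 Annexin V-FITC staining to detect early cell death after 24 h; IM given with or without 100 nM test agent; read by flow cytometry; triplicate experiments.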

KBM5 [28] = assay: Potentiation of imatinib mesylate induced apoptosis in human KBM5 cells expressing BCR/ABL T315I mutant assessed as increase in pro-apoptogenic effect at 100 nM incubated for 24 hrs by annexin V-FITC/propidium iodide staining based flow cytometry analysis; assay type: functional, cell-based; outline: as §7
KU812 cell line [29] = assay: Induction of apoptosis in human KU812 cells assessed as upregulation of caspase-3 activation by flow cytometry; settings: time 0-24 hrs, TDE = time-dependent effect
OVCAR-8 = assay: Cytotoxicity against human OVCAR-8 cells assessed as cell growth inhibition incubated for 3 days by trypan blue exclusion assay; assay type: functional, cell-based; settings: OVCAR-8, 72 h
NCI/ADR-RES = assay: Cytotoxicity against human NCI/ADR-RES cells overexpressing p-glycoprotein assessed as cell growth inhibition incubated for 3 days by trypan blue exclusion assay; assay type: functional, cell-based; settings: 72 h

Chain of Bcr/Abl fusion protein (Homo sapiens) (P00519 whole entry, looked up, the tested form may be a part): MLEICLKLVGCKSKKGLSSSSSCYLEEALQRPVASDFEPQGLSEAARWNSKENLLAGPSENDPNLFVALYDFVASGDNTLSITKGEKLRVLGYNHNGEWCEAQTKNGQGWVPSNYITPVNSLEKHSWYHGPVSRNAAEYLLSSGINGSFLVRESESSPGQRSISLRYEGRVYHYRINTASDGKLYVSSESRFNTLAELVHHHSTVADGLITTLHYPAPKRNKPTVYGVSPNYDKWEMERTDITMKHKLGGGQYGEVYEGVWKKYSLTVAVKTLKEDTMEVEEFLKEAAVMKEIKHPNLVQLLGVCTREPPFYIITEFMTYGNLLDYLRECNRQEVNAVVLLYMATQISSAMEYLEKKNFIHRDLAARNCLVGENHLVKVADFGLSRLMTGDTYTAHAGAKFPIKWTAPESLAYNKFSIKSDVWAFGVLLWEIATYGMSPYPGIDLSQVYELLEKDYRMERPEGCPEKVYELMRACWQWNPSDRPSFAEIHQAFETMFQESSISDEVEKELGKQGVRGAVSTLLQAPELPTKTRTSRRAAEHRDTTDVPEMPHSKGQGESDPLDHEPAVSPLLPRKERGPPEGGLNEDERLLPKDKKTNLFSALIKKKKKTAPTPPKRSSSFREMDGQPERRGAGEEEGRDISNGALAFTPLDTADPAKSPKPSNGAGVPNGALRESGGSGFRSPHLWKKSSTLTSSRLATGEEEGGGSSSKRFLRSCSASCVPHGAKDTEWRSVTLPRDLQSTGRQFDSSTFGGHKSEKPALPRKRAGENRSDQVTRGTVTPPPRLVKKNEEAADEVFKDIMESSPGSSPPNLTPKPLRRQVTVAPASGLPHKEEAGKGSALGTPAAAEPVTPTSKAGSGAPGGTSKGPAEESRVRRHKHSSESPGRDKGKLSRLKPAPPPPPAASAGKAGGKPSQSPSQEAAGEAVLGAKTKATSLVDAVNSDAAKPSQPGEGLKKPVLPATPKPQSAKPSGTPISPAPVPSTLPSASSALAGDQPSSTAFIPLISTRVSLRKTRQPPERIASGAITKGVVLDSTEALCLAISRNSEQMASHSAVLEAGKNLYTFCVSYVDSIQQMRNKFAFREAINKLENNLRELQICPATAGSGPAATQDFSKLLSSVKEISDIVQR
Chain of Bcr/Abl fusion protein (Homo sapiens) (P11274 whole entry, looked up, the tested form may be a part): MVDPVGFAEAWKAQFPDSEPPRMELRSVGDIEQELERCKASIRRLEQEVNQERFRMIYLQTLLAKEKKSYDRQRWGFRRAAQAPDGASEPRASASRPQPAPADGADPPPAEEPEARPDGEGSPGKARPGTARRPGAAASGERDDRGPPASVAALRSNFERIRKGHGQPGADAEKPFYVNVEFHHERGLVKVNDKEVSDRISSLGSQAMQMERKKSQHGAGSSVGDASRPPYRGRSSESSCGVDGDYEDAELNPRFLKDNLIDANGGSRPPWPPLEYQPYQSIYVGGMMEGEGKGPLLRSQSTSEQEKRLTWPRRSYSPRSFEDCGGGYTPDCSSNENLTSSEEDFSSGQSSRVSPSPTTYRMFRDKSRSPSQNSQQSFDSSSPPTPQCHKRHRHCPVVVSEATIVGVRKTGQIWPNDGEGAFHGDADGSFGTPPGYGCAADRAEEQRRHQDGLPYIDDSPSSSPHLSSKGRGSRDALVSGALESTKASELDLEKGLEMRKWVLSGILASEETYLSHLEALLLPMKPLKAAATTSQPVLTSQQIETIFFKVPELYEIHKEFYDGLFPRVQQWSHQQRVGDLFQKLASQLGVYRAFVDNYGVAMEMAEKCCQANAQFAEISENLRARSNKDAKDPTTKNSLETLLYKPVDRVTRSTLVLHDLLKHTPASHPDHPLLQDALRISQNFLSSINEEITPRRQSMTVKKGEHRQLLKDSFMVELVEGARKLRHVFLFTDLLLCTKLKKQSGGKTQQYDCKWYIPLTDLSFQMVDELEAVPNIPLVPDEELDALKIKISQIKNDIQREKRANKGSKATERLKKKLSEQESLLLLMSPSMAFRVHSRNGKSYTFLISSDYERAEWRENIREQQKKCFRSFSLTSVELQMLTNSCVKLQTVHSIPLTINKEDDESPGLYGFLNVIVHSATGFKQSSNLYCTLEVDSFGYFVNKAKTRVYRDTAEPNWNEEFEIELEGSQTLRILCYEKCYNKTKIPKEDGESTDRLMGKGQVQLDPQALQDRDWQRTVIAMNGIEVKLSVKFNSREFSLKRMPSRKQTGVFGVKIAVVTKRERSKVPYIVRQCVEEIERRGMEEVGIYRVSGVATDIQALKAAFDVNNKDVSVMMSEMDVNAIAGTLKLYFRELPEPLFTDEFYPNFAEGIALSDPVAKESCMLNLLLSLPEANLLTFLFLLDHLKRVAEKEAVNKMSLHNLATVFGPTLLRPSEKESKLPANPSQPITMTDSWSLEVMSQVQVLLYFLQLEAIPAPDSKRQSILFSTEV

## COc1cc(C(=O)c2cn(-c3ccccc3)cc2-c2ccccc2F)cc(OC)c1OC
MCF7
  IC50: 30 nM
Tubulin
  IC50: 580 nM
Tubulin (Homo sapiens)
  inhibition: 72%

## COc1cc(C(=O)c2cn(-c3ccccc3)cc2-c2ccc(F)cc2)cc(OC)c1OC
MCF7
  IC50: 78 nM
Tubulin
  IC50: 760 nM
Tubulin (Homo sapiens)
  inhibition: 47%

## COc1cc(C(=O)c2cn(-c3ccccc3)cc2-c2ccc(N)cc2)cc(OC)c1OC
LAMA-84 [1]
  Activity: inactive
LAMA-84 [2]
  Activity: inactive
[3]
  inhibition: inactive
KU812 cell line [4]
  Activity: Active
KU812 cell line [5]
  Activity: <10%
LAMA-84 [6]
  inhibition at 0.012 µM: 50%
Tubulin (Homo sapiens)
  inhibition: 81%
KYSE-150 cell line
  IC50: 20 nM
HCT-116
  IC50: 20 nM
HepG2
  IC50: 46 nM
KU812 cell line [7]
  inhibition at 0.012 µM: 50%
[8]
  Activity: Non-Toxic
KBM5 [9]
  IC50: 15 nM
KBM5 [10]
  IC50: 18 nM
KBM5 [11]
  Activity: 58.2%
KBM5 [12]
  Activity: 62.6%
KU812 cell line [13]
  Activity: 60.3%
KU812 cell line [14]
  Activity: 11.4%
KU812 cell line [15]
  Activity: 75.6%
KU812 cell line [16]
  Activity: Active
KU812 cell line [17]
  Activity: inactive
LAMA-84 [18]
  Activity: Active
KU812 cell line [19]
  IC50: 12 nM
LAMA-84 [20]
  IC50: 14 nM
KU812 cell line [21]
  Activity: Active
KU812 cell line [22]
  Activity: Active
LAMA-84 [23]
  Activity: Active
LAMA-84 [24]
  Activity: Active
KU812 cell line [25]
  Activity: Active
LAMA-84 [26]
  IC50: < 10 nM
KBM5 [27]
  Activity: Active
KBM5 [28]
  Activity: Active
KU812 cell line [29]
  Activity: Tde

## COc1cc(C(=O)c2ccn(-c3cccc(N)c3)c2)cc(OC)c1OC
KU812 cell line [19]
  IC50: 28 nM
LAMA-84 [20]
  IC50: 28 nM

## COc1cc(C(=O)c2cn(-c3ccc(C)cc3)cc2-c2ccccc2)cc(OC)c1OC
MCF7
  IC50: 30 nM
Tubulin
  IC50: 880 nM
Tubulin (Homo sapiens)
  inhibition: 79%

## COc1cc(C(=O)c2cn(-c3ccccc3)cc2-c2cccc(C)c2)cc(OC)c1OC
MCF7
  IC50: 450 nM
Tubulin
  IC50: 1600 nM
Tubulin (Homo sapiens)
  inhibition: 5.7%

## COc1cc(C(=O)c2cn(-c3ccccc3)cc2-c2cccc(F)c2)cc(OC)c1OC
MCF7
  IC50: 57 nM
Tubulin
  IC50: 630 nM
Tubulin (Homo sapiens)
  inhibition: 53%

## COc1cc(C(=O)c2cn(-c3ccccc3)cc2-c2cccc(N)c2)cc(OC)c1OC
MCF7
  IC50: 28 nM
Tubulin
  IC50: 390 nM
Tubulin (Homo sapiens)
  inhibition: 57%
OVCAR-8
  IC50: 190 nM
NCI/ADR-RES
  IC50: 110 nM
